Common to all, as to format: functional
Assay [1] has as its system Escherichia coli. Kind of assay: Inhibitory concentration required to displace dansyl-PMBN (0.55 uM) from maximal specific binding to Escherichia coli LPS. The gist of the method:
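Fluorescence displacement assay. E. coli LPS (3 µg/mL, ~2 × 10^-7 M) in 5 mM HEPES pH 7.2 was pre-equilibrated with dansyl-PMBN (0.55 µM). Peptide was added stepwise at 5-min intervals from 1 × 10^-5 to 1 × 10^-3 M stocks. Fluorescence read at excitation 340 nm and emission 485 nm after each addition. Percent inhibition was plotted against concentration to give maximal and 50% displacement. 2-3 repeats.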

In assay [2] the test system is Escherichia coli. Kind of assay: Antimicrobial activity against Escherichia coli (Escherichia coli). In a few lines: (§1)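 Clinical isolates grown on nutrient agar and kept at 4 °C. Overnight culture in isotonic sensitest broth (ISB) adjusted to 1 × 10^5 CFU/mL and inoculated into wells holding a 2-fold serial dilution (1000-0.5 µg/mL) of test agent in ISB. Incubated 20 h at 37 °C. MIC is the lowest concentration with no visible growth. 4-8 separate tests, varying by no more than one dilution.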

The test system of assay [3] is Escherichia coli. Kind of assay: Relative sensitizing activity against Escherichia coli was determined as a percent of pPMBN (50 ug/mL) as a control. In a few lines: (§2)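 Clinical isolates at 1 × 10^5 CFU per well, in ISB with a 2-fold serial dilution (1000-0.5 µg/mL) of novobiocin. Peptide added at 50 µg/mL final. Incubated 20 h at 37 °C and read by visible growth. Sensitizing activity is the fold drop in novobiocin MIC with versus without peptide, expressed as percent of that given by 50 µg/mL pPMBN.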

The test system of assay [4] is Klebsiella pneumoniae. Kind of assay: Antimicrobial activity against Klebsiella pneumoniae (Klebsiella pneumoniae). The gist of the method: as §1
Assay [5] relates to Klebsiella pneumoniae. Nature of the assay: Relative sensitizing activity against Klebsiella pneumoniae was determined as a percent of pPMBN (50 ug/mL) as a control. The gist of the method:
as §2

Assay [6] has as its system Escherichia coli. Nature of the assay: Minimal inhibitory concentration of compound required against Escherichia coli was evaluated; Inactive. The gist of the method:
as §1

The subject of the next assay is Pseudomonas aeruginosa. Nature of the assay: Minimal inhibitory concentration of compound required against Pseudomonas aeruginosa was evaluated. The gist of the method:
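P. aeruginosa clinical isolate kept on nutrient agar at 4 °C. Overnight culture in isotonic sensitest broth adjusted to 1 × 10^5 CFU/mL and added to serial 2-fold dilutions (1000-0.5 µg/mL) of test agent in the same broth. MIC is the lowest concentration with no visible growth after 20 h at 37 °C. 4-8 separate tests, varying by no more than one dilution.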

Assay [7] has as its system Klebsiella pneumoniae. Kind of assay: Minimal inhibitory concentration of compound required against Klebsiella pneumoniae was evaluated; Inactive. In a few lines:
as §1

The values below come from ChEMBL document CHEMBL1133010, “Structure-function studies of polymyxin B nonapeptide: implications to sensitization of gram-negative bacteria” (J Med Chem, 2000).

Converted amounts (≈) assume the structure as drawn. Where only a bound is given, the exact number is not on record here.

In turn, `CC(C)C[C@@H]1NC(=O)[C@@H](Cc2ccccc2)NC(=O)[C@H](CCN)NC(=O)[C@H](CCN)NC(=O)[C@@H](NC(=O)[C@@H](N)[C@@H](C)O)CCNC(=O)[C@H]([C@@H](C)O)NC(=O)[C@H](CCN)NC(=O)[C@H](CCN)NC1=O` showed an IC50 with Escherichia coli [1] (Escherichia coli) of 8 µM.

Consider `CC(C)C[C@@H]1NC(=O)[C@@H](Cc2ccccc2)NC(=O)[C@H](CCCCN)NC(=O)[C@@H](NC(=O)[C@H](CCCCN)NC(=O)[C@@H](N)[C@@H](C)O)CCNC(=O)[C@H]([C@@H](C)O)NC(=O)[C@H](CCCCN)NC(=O)[C@H](CCCCN)NC1=O`, for which the IC50 in the assay on Escherichia coli [1] (Escherichia coli) stood at 30 µM.

With `CO[C@@H]1[C@@H](OC(N)=O)[C@@H](O)[C@H](Oc2ccc3c(O)c(NC(=O)c4ccc(O)c(CC=C(C)C)c4)c(=O)oc3c2C)OC1(C)C` [NOVOBIOCIN], the MIC against Escherichia coli [2] worked out at 125 µg/mL (≈ 204 µM); in the assay on Escherichia coli [3] it was 125 µg/mL; in the assay with Klebsiella pneumoniae [4] it was 250 µg/mL (≈ 408 µM); with Klebsiella pneumoniae [5], 62 µg/mL.

The molecule `CC(C)C[C@@H]1NC(=O)[C@H](Cc2ccccc2)NC(=O)[C@H](CCN)NC(=O)[C@@H](NC(=O)[C@H](CCN)NC(=O)[C@@H](N)[C@@H](C)O)CCNC(=O)[C@H]([C@@H](C)O)NC(=O)[C@H](CCN)NC(=O)[C@H](CCN)NC1=O` came in with an IC50 in the assay on Escherichia coli [1] (Escherichia coli) of 8 µM.

`CC(C)C[C@@H]1NC(=O)[C@@H](Cc2ccccc2)NC(=O)[C@H](CCN)NC(=O)[C@@H](NC(=O)[C@H](CCN)NC(=O)[C@@H](N)[C@@H](C)O)CCNC(=O)[C@H]([C@@H](C)O)NC(=O)[C@H](CCN)NC(=O)[C@H](CCN)NC1=O` (stereo in doubt; form 1) [listing 1 of 2 here] gave an IC50 in the assay on Escherichia coli [1] (Escherichia coli) of 2.5 µM.

On to `CC(C)C[C@@H]1NC(=O)[C@@H](Cc2ccccc2)NC(=O)[C@@H](NC(=O)[C@H](CCN)NC(=O)[C@H](CCN)NC(=O)[C@@H](N)[C@@H](C)O)CCNC(=O)[C@H]([C@@H](C)O)NC(=O)[C@H](CCN)NC(=O)[C@H](CCN)NC1=O`, for which the half-inhibitory concentration (IC50) in the assay on Escherichia coli [1] (Escherichia coli) stood at 15 µM.

The molecule `CC(C)C[C@@H]1NC(=O)[C@@H](Cc2ccccc2)NC(=O)[C@H](CCCCN)NC(=O)[C@@H](NC(=O)[C@H](CCCCN)NC(=O)[C@@H](N)[C@@H](C)O)CCCCNC(=O)[C@H]([C@@H](C)O)NC(=O)[C@H](CCCCN)NC(=O)[C@H](CCCCN)NC1=O` came in with an IC50 with Escherichia coli [1] (Escherichia coli) of 35 µM.

Take POLYMYXIN B: the IC50 with Escherichia coli [1] was found to be 0.5 µM.

Take `CC(C)C[C@@H]1NC(=O)[C@@H](Cc2ccccc2)NC(=O)[C@H](CCN)NC(=O)[C@@H](NC(=O)[C@H](CCN)NC(=O)[C@@H](N)[C@@H](C)O)CCCCNC(=O)[C@H]([C@@H](C)O)NC(=O)[C@H](CCN)NC(=O)[C@H](CCN)NC1=O`: the concentration for half-maximal inhibition (IC50) with Escherichia coli [1] (Escherichia coli) was found to be 8 µM.

In the case of `CC(C)C[C@@H]1NC(=O)[C@@H](Cc2ccccc2)NC(=O)[C@H](CCN)NC(=O)[C@@H](NC(=O)[C@H](CCN)NC(=O)[C@@H](N)[C@@H](C)O)CCNC(=O)[C@H]([C@@H](C)O)NC(=O)[C@H](CCN)NC(=O)[C@H](CCN)NC1=O` (stereo in doubt; form 1) [listing 2 of 2 here], the MIC is not below 1000 µg/mL in the assay on Escherichia coli [6], 8 µg/mL (≈ 8.31 µM) in the assay on Pseudomonas aeruginosa and not below 1000 µg/mL against Klebsiella pneumoniae [7]. Further, the Activity in the assay with Escherichia coli [3] and in the assay on Klebsiella pneumoniae [5] was 100% in each case.

As to `CC(C)C[C@@H]1NC(=O)[C@@H](Cc2ccccc2)NC(=O)[C@H](CN)NC(=O)[C@@H](NC(=O)[C@H](CN)NC(=O)[C@@H](N)[C@@H](C)O)CNC(=O)[C@H]([C@@H](C)O)NC(=O)[C@H](CN)NC(=O)[C@H](CN)NC1=O`, the IC50 in the assay with Escherichia coli [1] (Escherichia coli) is 30 µM.

In turn, `CC(C)C[C@@H]1NC(=O)[C@@H](Cc2ccccc2)NC(=O)[C@H](CCN)NC(=O)[C@@H](NC(=O)[C@H](CCN)NC(=O)[C@@H](N)[C@@H](C)O)CCNC(=O)[C@H]([C@@H](C)O)NC(=O)[C@H](CCN)NC(=O)[C@H](CCN)NC1=O` (stereo in doubt; form 2) gave a half-maximal inhibitory concentration (IC50) with Escherichia coli [1] of 3 µM.

As usually defined, the IC50 is the concentration that gives 50% inhibition. Broadly, the MIC is the lowest concentration found to suppress growth.
